Consider five compounds from ChEMBL document CHEMBL2203189, “Synthesis and pharmacology of 1-alkyl-3-(1-naphthoyl)indoles: steric and electronic effects of 4- and 8-halogenated naphthoyl substituents” (Bioorg Med Chem, 2012).

Active and inactive are the calls of the source.

The test system of assay [1] is Mus musculus. Nature of the assay: Locomotor activity in Harlan ICR mouse assessed as inhibition of activity level at 68 umol/kg, iv from 5 to 15 mins by spontaneous locomotor activity test relative to vehicle treated control. Format: functional. The essentials: (§1)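 Male ICR mice, n = 6 per dose, single probe dose iv in emulphor–ethanol–saline 1:1:18. Photocell beam interruptions recorded over 10 min, at 5–15 min after dosing. Result given as % inhibition relative to the vehicle group.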

The target of another assay is Cannabinoid receptor 2 (Homo sapiens, UniProt P34972). Nature of the assay: Displacement of [3H]CP55940 from human CB2 receptor expressed in CHO cells after 1 hr by liquid scintillation spectrophotometry. Format: cell-based. The method in brief:
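Membranes (50 µg) from CHO cells stably expressing human CB2, cultured in DMEM/10% fetal calf serum. Incubated with 0.5 nM [3H]CP55,940 and test compound at 1 nM–10 µM with BSA (5 mg/mL), 1 h at 30 °C. Nonspecific binding defined with excess unlabelled CP55,940. GF/B filtration, then scintillation counting.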
(Displacement assays read how much labelled ligand stays bound in the presence of the test substance.)

The species entered for the next assay is Homo sapiens. Nature of the assay: Selectivity ratio of Ki for human CB1 receptor to Ki for human CB2 receptor.
Assay [2] deals with Mus musculus. Nature of the assay: Antinociceptive activity in Harlan ICR mouse assessed as latency to heat-induced tail flicking at 68 umol/kg, iv at 20 mins relative to control. Format: functional, organism-based.
In assay [3] the target is T1, Cannabinoid receptor 1 (Homo sapiens, UniProt P21554). Nature of the assay: Displacement of [3H]CP55940 from human CB1 receptor expressed in HEK293 cells after 1 hr by liquid scintillation spectrophotometry. Format: cell-based. The essentials:
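Membranes (50 µg) from HEK-293 cells stably expressing human CB1, cultured in DMEM/10% FBS. Incubated with 0.5 nM [3H]CP55,940 and test compound at 1 nM–10 µM in buffer with BSA (5 mg/mL), 1 h at 30 °C. Nonspecific binding defined with excess unlabelled CP55,940. Filtered through GF/B, then scintillation counting.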

The subject of assay [4] is Mus musculus. Nature of the assay: Hypothermic activity in Harlan ICR mouse assessed as change in rectal temperature at 30 mg/kg, iv at 30 mins in the presence of rimonabant. Format: functional, organism-based. Also noted: dose 30 mg/kg.
For assay [5], the system named is Mus musculus. Nature of the assay: Induction of catalepsy in iv dosed Harlan ICR mouse at 40 mins measured for 5 mins by ring immobility test. Format: functional.
In assay [6] the test system is Mus musculus. Nature of the assay: Induction of catalepsy in Harlan ICR mouse at 30 mg/kg, iv 40 mins measured for 5 mins by ring immobility test in the presence of rimonabant. Also noted: dose 30 mg/kg. Format: functional, organism-based.
For assay [7], the system named is Mus musculus. Nature of the assay: Locomotor activity in Harlan ICR mouse at 30 mg/kg, iv from 5 to 15 mins by spontaneous locomotor activity test in the presence of rimonabant. Format: functional, organism-based. The arrangement: dose 30 mg/kg.
In assay [8] the test system is Mus musculus. Nature of the assay: Locomotor activity in iv dosed Harlan ICR mouse from 5 to 15 mins by spontaneous locomotor activity test. Format: functional.
Assay [9] concerns the target T1, Cannabinoid receptor 1. Nature of the assay: Activation of human CB1 receptor expressed in HEK293 cells assessed as [35S]GTPgamma binding after 90 mins by liquid scintillation spectrophotometry relative to CP55940. Format: functional, cell-based. The method in brief: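 Membranes from HEK-293 cells stably expressing human CB1, pelleted at 50,000g and taken up in Tris-HCl pH 7.4 with MgCl2, EGTA and NaCl. 10 µg protein with BSA, 20 µM GDP, 0.1 nM [35S]GTPγS and graded test concentrations, 90 min at 30 °C. 2 µM CP55,940 run as internal standard; basal without agonist, nonspecific with 10 µM GTPγS. Filtration, then scintillation counting.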

Assay [10] relates to Mus musculus. Nature of the assay: Antinociceptive activity in Harlan ICR mouse assessed as latency to heat-induced tail flicking at 30 mg/kg, iv at 20 mins in the presence of rimonabant. Format: functional, organism-based. The arrangement: dose 30 mg/kg.
In assay [11] the test system is Mus musculus. Nature of the assay: Antinociceptive activity in iv dosed Harlan ICR mouse assessed as latency to heat-induced tail flicking at 20 mins. Format: functional. The essentials:
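Male ICR mice, 18–25 g, n = 6 per dose. Multiple doses iv by tail vein in emulphor–ethanol–saline 1:1:18. Tail-flick latency at 20 min, 10 s cutoff, expressed as %MPE.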

Assay [12] deals with Mus musculus. Nature of the assay: Hypothermic activity in iv dosed Harlan ICR mouse assessed as change in rectal temperature at 30 mins. Format: functional. The settings on record: 0.5 h.
The subject of assay [13] is Mus musculus. Nature of the assay: Antinociceptive activity in Harlan ICR mouse assessed as latency to heat-induced tail flicking at 66 umol/kg, iv at 20 mins relative to control. Format: functional.
Assay [14] has as its system Mus musculus. Nature of the assay: Hypothermic activity in Harlan ICR mouse assessed as change in rectal temperature at 66 umol/kg, iv at 30 mins. Format: functional. The method in brief:
(§2)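 Male ICR mice, n = 6 per dose. Single probe dose iv in emulphor–ethanol–saline 1:1:18. Rectal temperature taken with a thermistor probe at 25 mm depth before dosing and at 30 min. Result given as change from pre-injection value (°C).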

Assay [15] deals with Mus musculus. Nature of the assay: Locomotor activity in Harlan ICR mouse assessed as inhibition of activity level at 66 umol/kg, iv from 5 to 15 mins by spontaneous locomotor activity test relative to vehicle treated control. Format: functional. The essentials:
as §1

Assay [16] concerns Mus musculus. Nature of the assay: Locomotor activity in Harlan ICR mouse assessed as inhibition of activity level at 80 umol/kg, iv from 5 to 15 mins by spontaneous locomotor activity test relative to vehicle treated control. Format: functional. The essentials:
as §1

In assay [17] the test system is Mus musculus. Nature of the assay: Induction of catalepsy in Harlan ICR mouse at 80 umol/kg, iv at 40 mins measured for 5 mins by ring immobility test. Format: functional. The essentials: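 Male ICR mice given a single iv probe dose in emulphor–ethanol–saline 1:1:18. At 40 min placed on a 5.5 cm ring raised 16 cm and observed for 5 min by blinded raters. Up to 5 escapes allowed; mice escaping before 2.5 min excluded. Immobility index = time motionless / 300 s × 100.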

In assay [18] the test system is Mus musculus. Nature of the assay: Hypothermic activity in Harlan ICR mouse assessed as change in rectal temperature at 80 umol/kg, iv at 30 mins. Format: functional. The method in brief: as §2
For assay [19], the system named is Mus musculus. Nature of the assay: Antinociceptive activity in Harlan ICR mouse assessed as latency to heat-induced tail flicking at 80 umol/kg, iv at 20 mins relative to control. Format: functional.
The subject of assay [20] is Mus musculus. Nature of the assay: Hypothermic activity in Harlan ICR mouse assessed as change in rectal temperature at 6.9 umol/kg, iv at 30 mins. Format: functional. The essentials: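 Male ICR mice, 18–25 g, dosed iv in the tail vein with a single probe dose in emulphor–ethanol–saline 1:1:18. Rectal thermistor probe inserted to 25 mm. Baseline read before injection and again at 30 min. Reported as the change from pre-injection temperature (Δ°C). n = 6 per dose.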

The test system of assay [21] is Mus musculus. Nature of the assay: Antinociceptive activity in Harlan ICR mouse assessed as latency to heat-induced tail flicking at 6.9 umol/kg, iv at 20 mins relative to control. Format: functional.
Assay [22] concerns Mus musculus. Nature of the assay: Induction of catalepsy in Harlan ICR mouse at 6.9 umol/kg, iv at 40 mins measured for 5 mins by ring immobility test. Format: functional. The method in brief:
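Ring test on male ICR mice given one probe dose iv (tail vein; 1:1:18 emulphor–ethanol–saline). At 40 min each mouse is placed on a 5.5 cm ring 16 cm high and scored over 5 min by blinded observers. Up to 5 escapes allowed; data dropped if escapes occur before 2.5 min. Immobility index = time motionless/300 s × 100. n = 6 per dose.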

Assay [23] has as its system Mus musculus. Nature of the assay: Locomotor activity in Harlan ICR mouse assessed as inhibition of activity level at 6.9 umol/kg, iv from 5 to 15 mins by spontaneous locomotor activity test relative to vehicle treated control. Format: functional. The method in brief: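 Spontaneous activity in male ICR mice (18–25 g) after one iv tail-vein probe dose in 1:1:18 emulphor–ethanol–saline. Photocell beam interruptions (16 beams per chamber) recorded over 10 min, 5–15 min after dosing. Reported as % inhibition relative to the vehicle group. n = 6 per dose.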

T1 sequence (P21554 whole entry): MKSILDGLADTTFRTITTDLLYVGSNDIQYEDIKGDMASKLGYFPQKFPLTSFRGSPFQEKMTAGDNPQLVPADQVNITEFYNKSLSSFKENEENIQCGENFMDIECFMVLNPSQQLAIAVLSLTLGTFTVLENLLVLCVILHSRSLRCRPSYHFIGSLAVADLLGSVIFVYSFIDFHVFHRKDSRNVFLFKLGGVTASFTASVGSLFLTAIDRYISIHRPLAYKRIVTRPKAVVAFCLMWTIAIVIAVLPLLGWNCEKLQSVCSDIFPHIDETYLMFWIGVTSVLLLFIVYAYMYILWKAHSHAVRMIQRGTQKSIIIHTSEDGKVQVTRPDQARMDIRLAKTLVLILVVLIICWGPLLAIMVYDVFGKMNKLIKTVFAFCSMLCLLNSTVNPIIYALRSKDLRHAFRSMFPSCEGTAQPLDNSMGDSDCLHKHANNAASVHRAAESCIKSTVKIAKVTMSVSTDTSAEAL
Chain of Cannabinoid receptor 2 (P34972 whole entry): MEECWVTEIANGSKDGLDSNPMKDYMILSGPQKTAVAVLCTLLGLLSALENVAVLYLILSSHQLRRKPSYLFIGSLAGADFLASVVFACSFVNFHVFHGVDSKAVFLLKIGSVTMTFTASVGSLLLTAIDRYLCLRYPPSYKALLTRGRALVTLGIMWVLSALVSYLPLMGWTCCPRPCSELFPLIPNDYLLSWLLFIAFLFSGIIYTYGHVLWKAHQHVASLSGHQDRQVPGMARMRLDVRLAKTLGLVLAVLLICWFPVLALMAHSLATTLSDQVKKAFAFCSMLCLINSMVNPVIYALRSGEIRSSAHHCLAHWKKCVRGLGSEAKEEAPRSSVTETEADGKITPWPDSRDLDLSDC

Regarding `CCCn1cc(C(=O)c2cccc3cccc(I)c23)c2ccccc21`, the inhibition in vivo (commonly the change of the read-out against control, counted positive when it falls) at 68 µmol/kg in the assay on Mus musculus [1] is -25%. In addition, the Ki (commonly the dissociation constant of the complex between target and ligand, obtained from inhibition or displacement) on Cannabinoid receptor 2 came to 152 nM; at Cannabinoid receptor 1 [3], 2960 nM. The Ratio Ki in the assay filed under Homo sapiens stood at 19. Moreover, the outcome in the assay with Mus musculus [2] was inactive.

In the case of `CCCn1c(C)c(C(=O)c2ccc(F)c3ccccc23)c2ccccc21`, the result in the assay on Mus musculus [4], in the assay on Mus musculus [6], in the assay with Mus musculus [7] and in the assay on Mus musculus [10] was inactive. The ED50 (commonly the dose that gives a 50% effect, or the effect in half of the subjects) with Mus musculus [5] came to 23.2 µmol/kg; with Mus musculus [8], 9.6 µmol/kg; with Mus musculus [11], 11.9 µmol/kg; in the assay on Mus musculus [12] it was 30.1 µmol/kg. For the same compound, at Cannabinoid receptor 1 [9], the Emax – broadly, the greatest response seen or fitted, relative to the assay's reference – was found to be 59%. For the same compound, the Ki came out at 38 nM on Cannabinoid receptor 2 and 530 nM on Cannabinoid receptor 1 [3]. Besides, in the assay listed under Homo sapiens, the Ratio Ki was determined as 14.

Take `CCCn1c(C)c(C(=O)c2ccc(I)c3ccccc23)c2ccccc21`: the results for the Activity in the assay on Mus musculus [13] and with Mus musculus [14] were 60% and -3%, respectively. Moreover, the Ki on Cannabinoid receptor 2 is 20 nM; on Cannabinoid receptor 1 [3], 501 nM. For the same compound, the Ratio Ki in the assay listed under Homo sapiens was 25. The inhibition in vivo at 66 µmol/kg in the assay with Mus musculus [15] was 74%.

As for `CCCCCn1cc(C(=O)c2cccc3cccc(Cl)c23)c2ccccc21`, the results for the Ki on Cannabinoid receptor 2 and at Cannabinoid receptor 1 [3] were 10 nM and 23 nM, respectively. For the same compound, the inhibition in vivo at 80 µmol/kg with Mus musculus [16] was 94%. Besides, the figures for the Activity with Mus musculus [17], with Mus musculus [18] and in the assay with Mus musculus [19] were 92%, -6.9% and 100%, respectively. Further, the Ratio Ki in the assay listed under Homo sapiens came out at 2.3.

`CCCCCn1c(C)c(C(=O)c2cccc3cccc(Br)c23)c2ccccc21`: the Activity in the assay on Mus musculus [20] was -3.7%; with Mus musculus [21], 100%; with Mus musculus [22], 53%. Also, the figures for the Ki on Cannabinoid receptor 2 and on Cannabinoid receptor 1 [3] were 10 nM and 54 nM, respectively. Also, the inhibition in vivo at 6.9 µmol/kg in the assay with Mus musculus [23] stood at 79%. Also, the Ratio Ki in the assay listed under Homo sapiens was determined as 5.5.
